Calls of active or inactive are those of the source. The rule behind the calls is not given here.
What was measured:
THP-1 [1] = experiment: Increase in human THP1 cells mediated phagocytosis of apoptotic polymorphonuclear leukocytes at 10 pM after 15 mins; assay type: functional, cell-based
Summary of the method: (§1)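 THP-1 cells differentiated with 100 nM PMA for 48 h (5 × 10^5 cells/well), pretreated 15 min at 37 °C, then co-incubated 2 h at 37 °C with 1 × 10^6 human PMNs made apoptotic by 20 h culture. Vehicle was 0.1% DMSO or ethanol. After cold PBS washes, myeloperoxidase staining; % THP-1 cells containing ≥1 PMN (≥400 cells, duplicate wells); n = 3.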

THP-1 [2] = experiment: Induction of F-actin rearrangement in human THP1 cells at 1 nM after 15 mins; assay type: functional, cell-based
Summary of the method: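 PMA-differentiated THP-1 cells (1 × 10^6/well) on glass coverslips, exposed to stimulus at 1 nM for 15 min. Fixed in 3.8% paraformaldehyde, permeabilized with 0.1% Triton X-100, stained with 0.33 µmol/L Oregon Green-phalloidin for 30 min. F-actin localization imaged by fluorescence microscopy (×100 oil objective); three independent experiments.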

THP-1 [3] = experiment: Increase in human THP1 cells mediated phagocytosis of apoptotic polymorphonuclear leukocytes at 0.1 pM to 1 nM after 15 mins; assay type: functional, cell-based; summary of the method: as §1
THP-1 [4] = experiment: Increase in human THP1 cells mediated phagocytosis of apoptotic polymorphonuclear leukocytes at 1 nM in presence of pan-FPR/ALXR antagonist Boc2; assay type: functional, cell-based
Summary of the method: (§2)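 PMA-differentiated THP-1 cells given Boc2 (100 µM), with or without stimulus, for 15 min at 37 °C. Then co-incubated 2 h with apoptotic human PMNs. Phagocytosis scored by myeloperoxidase staining as % THP-1 cells containing PMNs; mean ± SEM, n = 3, compared with no Boc2.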

THP-1 [5] = experiment: Increase in human THP1 cells mediated phagocytosis of apoptotic polymorphonuclear leukocytes at 1 pM in presence of pan-FPR/ALXR antagonist Boc2; assay type: functional, cell-based; summary of the method: as §2
THP-1 [6] = experiment: Increase in human THP1 cells mediated phagocytosis of apoptotic polymorphonuclear leukocytes at 0.01 pM after 15 mins; assay type: functional, cell-based; summary of the method: as §1
THP-1 [7] = experiment: Increase in human THP1 cells adherence to laminin after 30 mins; assay type: functional, cell-based
Summary of the method: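 THP-1 cells loaded with 1 µM BCECF-AM for 20 min at 37 °C, then resuspended at 3.3 × 10^6/mL in PBS2+ with 0.1% BSA. Cells settled 10 min on laminin-coated wells, then given agonist or vehicle for 30 min at 37 °C. Washed, lysed in NaOH/SDS, fluorescence read. Percent adherence above vehicle; three experiments, each in triplicate.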

Mus musculus = experiment: Decrease in zymosan-induced neutrophil accumulation in mouse model of peritonitis at 50 ug/kg, iv; assay type: functional, organism-based
Summary of the method: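 Zymosan A peritonitis in mice: analogue at 0.5-50 µg/kg given intravenously (vehicle n = 15; n = 6 per dose group), followed 5 min later by i.p. zymosan A, 1 mg in 0.5 mL sterile PBS. Peritoneal lavage at 4 h with PBS/3 mM EDTA/heparin. Cells Fc-blocked, stained with PE anti-Gr-1 and counted as neutrophils (Gr-1+). Mean ± SEM versus vehicle.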

THP-1 [8] = experiment: Increase in human THP1 cells mediated phagocytosis of apoptotic polymorphonuclear leukocytes at 1 nM after 15 mins; assay type: functional, cell-based; summary of the method: as §1
THP-1 [9] = experiment: Increase in human THP1 cells mediated phagocytosis of apoptotic polymorphonuclear leukocytes at 0.01 pM to 1 nM after 15 mins; assay type: functional, cell-based; summary of the method: as §1

SMILES | Activity (THP-1 [2]) | Activity (THP-1 [3]) | Activity (THP-1 [4]) | Activity (THP-1 [7]) | Activity (THP-1 [9]) | also measured
CCCCC[C@H](O)[C@H](O)/C=C/c1ccccc1[C@@H](O)CCCC(=O)OC(C)(C)C | Active | – | – | – | – | Activity (THP-1 [1]): Active
CCCCC[C@H](O)/C=C/C=C\C=C\C=C\[C@@H](O)[C@@H](O)CCCC(=O)O | – | Active | inactive | – | – | –
CCCCC[C@@H](O)c1ccccc1/C=C/[C@@H](O)[C@@H](O)CCCC(=O)OC | Active | Active | – | Active | – | Activity (THP-1 [5]): inactive; Activity (THP-1 [6]): inactive; Activity (Mus musculus): Active
CCCCC[C@H](O)c1ccccc1/C=C/[C@@H](O)[C@@H](O)CCCC(=O)OC | Active | – | inactive | Active | – | Activity (THP-1 [8]): Active
CCCCC[C@H](O)c1ccccc1/C=C/[C@@H](O)[C@@H](O)CCCC(=O)O | – | – | – | – | inactive | –
CCCCC[C@@H](O)c1ccccc1/C=C/[C@@H](O)[C@@H](O)CCCC(=O)O | – | – | – | – | inactive | –

From ChEMBL document CHEMBL1138264, “Aromatic lipoxin A4 and lipoxin B4 analogues display potent biological activities” (J Med Chem, 2007)
